Bioassay records from PubChem BioAssay.
Sampled rows, rich in hits. Any-hit rate of the full collection: about 2.1%.
PGE2 EP2 inh: inhibitors of human EP2 prostaglandin E2 receptor; C6 glioma cells expressing human EP2, cAMP TR-FRET; cells stimulated with saturating PGE2; inhibition, % at 25 µM; 0.52% of 260,000 active;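 active means percent inhibition above 40 after rounding to a whole number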;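 further: rat C6 glioma host cells with rolipram phosphodiesterase inhibitor present; the protocol text gives 20 µM as final concentration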
Target sequence (P43116 whole entry, looked up): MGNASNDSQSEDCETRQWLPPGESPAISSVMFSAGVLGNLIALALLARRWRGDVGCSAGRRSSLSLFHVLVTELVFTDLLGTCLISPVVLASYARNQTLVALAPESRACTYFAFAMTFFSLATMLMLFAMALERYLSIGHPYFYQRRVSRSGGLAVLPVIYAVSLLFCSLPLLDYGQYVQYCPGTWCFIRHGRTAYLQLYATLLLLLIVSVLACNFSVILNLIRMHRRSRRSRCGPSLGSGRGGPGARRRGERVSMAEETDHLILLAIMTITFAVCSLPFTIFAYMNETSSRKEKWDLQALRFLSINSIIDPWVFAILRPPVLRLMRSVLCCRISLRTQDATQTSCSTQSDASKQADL
FXIIa inh: factor XIIa (human) inhibition; 0.3% of 220,000 active; purified FXIIa, Boc-QGR-AMC fluorogenic substrate, 2 h; inhibition, % at 5 µM; P00748; AID 800; in the data active means inhibition above about 40%;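 further: 0% = enzyme with no compound and 100% = blank without enzyme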
FXIa inh: blocks human coagulation factor XIa protease activity | inhibition, % at 5 µM | 0.14% of 220,000 active | AID 798 | purified FXIa, Boc-Glu-Ala-Arg-AMC fluorogenic substrate;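 active means inhibition of at least 40%; inactive means inhibition below 40%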;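 further: fluorescence of freed AMC excited at 355 nm; 0% = enzyme without compound and 100% = no enzyme blank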
EP2 modulator: EP2 receptor (human) modulation; induction, % at 25 µM; EP2-expressing cells, cAMP HTRF FRET, PGE2 co-stimulation; AID 940; P43116; 0.83% of 260,000 active;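 active means compounds whose cAMP rise, as percent of the full-agonist control response, exceeds 60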;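 further: rat C6 glioma line stably carrying human EP2 under a CMV promoter; the protocol text gives 20 µM as final concentration; 100% = response of wells given 1 µM PGE2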
Thrombin inh: blocks human thrombin protease activity. inhibition, % at 5 µM. 0.26% of 220,000 active. AID 1046. P00734. alpha-thrombin, Boc-VPR-AMC fluorogenic substrate cleavage;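 active means inhibition at or above 40%; inactive means inhibition below 40%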;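 further: 0% = enzyme with no compound and 100% = wells without enzyme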
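Material: human alpha-thrombin protein. Incubation: reaction at ambient temperature. Technique: fluorescence of released AMC, ex 355 nm, em 460 nm. Control set: no-compound enzyme wells and no-enzyme blanks. Also added: Boc-VPR-AMC substrate, 15 µM final. Buffer or medium: pH 7.5 Tris (50 mM) with NaCl 150 mM, Tween 20 0.05%.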
hK5 inh: kallikrein 5 (human) inhibition. Q9Y337. recombinant hK5, fluorogenic AMC substrate cleavage. inhibition, % at 5 µM. 0.59% of 210,000 active;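 active means inhibition of 40% or more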;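 further: 0% = enzyme controls without compound and 100% = no-enzyme blanks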
Target sequence (Q9Y337 67-293 limits assumed): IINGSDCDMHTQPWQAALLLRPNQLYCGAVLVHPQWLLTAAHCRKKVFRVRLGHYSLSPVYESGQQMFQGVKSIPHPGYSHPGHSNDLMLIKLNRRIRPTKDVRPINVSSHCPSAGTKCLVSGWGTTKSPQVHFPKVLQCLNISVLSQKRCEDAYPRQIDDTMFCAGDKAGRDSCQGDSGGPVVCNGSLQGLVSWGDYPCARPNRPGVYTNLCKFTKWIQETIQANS
Numbers without * were called inactive.

What do the screens show for `CC(C)(C)NC(=O)C(c1ccco1)N(Cc1ccc(F)cc1)C(=O)c1snc(C(N)=O)c1N` (stereo unspecified)?
PGE2 EP2 inh: 6.8; FXIIa inh: 3.5; FXIa inh: -5.0; EP2 modulator: 14.6; Thrombin inh: -4.1; hK5 inh: -31.8

What do the screens show for `CCOC(=O)c1c(N)nn(C(=O)CC)c1-c1ccccc1`?
PGE2 EP2 inh: 6.3; FXIIa inh: -6.5; FXIa inh: -0.6; EP2 modulator: 19.6; Thrombin inh: 1.1; hK5 inh: 1.8

Results for COc1cc(COCC(O)CN2CCOCC2)cc(OC)c1OC (stereo unspecified) ?
PGE2 EP2 inh: 9.6; FXIIa inh: 44.7*; FXIa inh: 8.6; EP2 modulator: 8.7; Thrombin inh: -8.4; hK5 inh: -7.2

What do the screens show for `COc1cc(C(=O)Nc2ccc(S(=O)(=O)Nc3cc(C)on3)cc2)cc(OC)c1OC`?
PGE2 EP2 inh: 3.7; FXIIa inh: -3.4; FXIa inh: 9.6; EP2 modulator: 14.0; Thrombin inh: 15.8; hK5 inh: 47.0*

How did Cc1onc(-c2c(F)cccc2Cl)c1C(=O)N[C@@H]1C(=O)N2[C@H]1SC(C)(C)[C@H]2C(=O)O do in these assays?
PGE2 EP2 inh: 54.8*; EP2 modulator: 20.3

Results for CCOC(=O)c1cc2sc(C)cc2n1CC(=O)C(C)(C)C ?
PGE2 EP2 inh: 11.1; EP2 modulator: 30.7

How did O=C(O)c1ccccc1-c1ccccc1C(=O)c1ccccc1 do in these assays?
PGE2 EP2 inh: 15.6; EP2 modulator: -66.5

Results for CCOc1cc(/C=C2\C(=O)NC(=O)N(c3cccc(Br)c3)C2=O)ccc1O ?
PGE2 EP2 inh: 97.5*; EP2 modulator: -130.9

Results for COc1ccc(Br)cc1-c1nc(CCl)cs1 ?
PGE2 EP2 inh: 30.3; FXIIa inh: 3.9; FXIa inh: -4.0; EP2 modulator: 63.2*; Thrombin inh: -5.2; hK5 inh: -5.2

What do the screens show for `S=C(Nc1ccc2c(c1)Cc1ccccc1-2)Nc1ccc2c(c1)Cc1ccccc1-2`?
PGE2 EP2 inh: 55.3*; EP2 modulator: -14.3

Results for C[C@H]1[C@H](O)[C@@H](C)C=CC=CC=CC=CC=CC=CC=C[C@H](O[C@H]2O[C@@H](C)[C@H](O)[C@@H](N)[C@@H]2O)C[C@@H]2O[C@@](O)(C[C@@H](O)C[C@@H](O)[C@@H](O)CC[C@@H](O)C[C@@H](O)CC(=O)O[C@H]1C)C[C@H](O)[C@H]2C(=O)O ?
PGE2 EP2 inh: 42.5*; EP2 modulator: -9.8

Results for Cc1nc(SCC(=O)c2ccccc2)[nH]c(=O)c1Oc1ccc(Cl)cc1 ?
PGE2 EP2 inh: 12.1; FXIIa inh: 22.5; FXIa inh: 29.0; EP2 modulator: -7.7; Thrombin inh: 33.5; hK5 inh: 64.4*

What do the screens show for `CC(=O)SC(C[N+](=O)[O-])c1cn(C(C)=O)c2ccccc12` (stereo unspecified)?
PGE2 EP2 inh: 80.9*; FXIIa inh: 3.0; FXIa inh: -4.2; EP2 modulator: -9.1; Thrombin inh: -2.9; hK5 inh: -2.2

Results for CCOC(=O)C1CCCN(C(=O)Cn2sc3nc(C)cc(C)c3c2=O)C1 (stereo unspecified) ?
PGE2 EP2 inh: 114.6*; FXIIa inh: 8.2; FXIa inh: 3.1; EP2 modulator: -14.6; Thrombin inh: -1.2; hK5 inh: -3.5

What do the screens show for `O=C(OCC(=O)c1ccc(Cl)s1)c1ccc2ccccc2n1`?
PGE2 EP2 inh: 6.1; FXIIa inh: 42.7*; FXIa inh: 13.7; EP2 modulator: 16.3; Thrombin inh: 32.6; hK5 inh: 22.4

What do the screens show for `C=CCN1C(=O)C(C)NC1=S` (stereo unspecified)?
PGE2 EP2 inh: 2.9; FXIIa inh: 8.6; FXIa inh: 2.9; EP2 modulator: -11.6; Thrombin inh: -8.5; hK5 inh: 0.2

What do the screens show for `CC(C)OCCCn1c(=S)[nH]c2cc3c(cc2c1=O)OCO3`?
PGE2 EP2 inh: 1.3; FXIIa inh: 20.5; FXIa inh: 18.8; EP2 modulator: 14.6; Thrombin inh: 43.7*; hK5 inh: 44.5*

What do the screens show for `C[C@@H]1CN(Cc2ccccc2F)CCN1Cc1ccc2nccnc2c1`?
PGE2 EP2 inh: 4.2; EP2 modulator: -7.0

Results for COc1cc(C(=O)N2CCC(C(=O)c3nccs3)CC2)cc(OC)c1OC ?
EP2 modulator: -27.6

What do the screens show for `O=C(CSc1nc(-c2ccco2)cc(C(F)(F)F)n1)Nc1ccc(F)c(Cl)c1`?
PGE2 EP2 inh: 8.0; EP2 modulator: -129.6

Results for CCOc1ccc(N(CC(=O)Nc2ccc(C)c(C)c2)S(=O)(=O)c2c(C)noc2C)cc1 ?
PGE2 EP2 inh: 10.9; FXIIa inh: 8.7; FXIa inh: 0.6; EP2 modulator: 28.4; Thrombin inh: -5.1; hK5 inh: -3.5

How did N#Cc1ccccc1NC(=O)COC(=O)COc1ccccc1[N+](=O)[O-] do in these assays?
PGE2 EP2 inh: 5.5; FXIIa inh: 14.2; FXIa inh: 2.7; EP2 modulator: -1.1; Thrombin inh: 42.4*; hK5 inh: 1.9

Results for CCN(CC)C(=O)Cn1nc2c3c4c(sc3nc(C)n2c1=O)CC(C)CC4 (stereo unspecified) ?
EP2 modulator: -22.1

What do the screens show for `COc1cccc(NC(C)(C)c2nnnn2-c2c(C)cccc2C)c1`?
PGE2 EP2 inh: 9.5; FXIIa inh: 66.1*; FXIa inh: 43.8*; EP2 modulator: 8.8; Thrombin inh: 1.4; hK5 inh: 28.7

Results for COc1ccc2[nH]c(=O)c(CN(Cc3ccc4c(c3)OCO4)C(=O)Nc3ccccc3)cc2c1 ?
PGE2 EP2 inh: 4.5; EP2 modulator: -18.3

Results for O=C(COC(=O)Cn1cnc2ccccc2c1=O)Nc1cc(Cl)ccc1[N+](=O)[O-] ?
PGE2 EP2 inh: 3.7; FXIIa inh: 10.1; FXIa inh: 8.9; EP2 modulator: 2.4; Thrombin inh: 65.0*; hK5 inh: -7.9

What do the screens show for `Nc1ccc(-c2nc3ccc(C(=O)O)cc3s2)cc1`?
PGE2 EP2 inh: 7.4; FXIIa inh: -87.9; FXIa inh: -30.3; EP2 modulator: -19.3; Thrombin inh: -37.6; hK5 inh: -88.5

What do the screens show for `CCOC(=O)CCC(=O)NCc1ccc2c(c1)cc(C)n2C`?
PGE2 EP2 inh: 5.3; FXIIa inh: 15.6; FXIa inh: -2.1; EP2 modulator: 7.4; Thrombin inh: 5.3; hK5 inh: 54.2*

How did O=S(=O)(Nc1nc2ccccc2nc1N1CCc2ccccc2C1)c1ccc(Br)cc1 do in these assays?
PGE2 EP2 inh: 6.5; FXIIa inh: 12.2; FXIa inh: 11.5; EP2 modulator: 5.3; Thrombin inh: -5.6; hK5 inh: -9.7

How did COCCn1c(=O)c2ccccc2c2ccccc2c1=O do in these assays?
PGE2 EP2 inh: 4.0; FXIIa inh: 7.0; FXIa inh: 2.1; EP2 modulator: 3.2; Thrombin inh: -1.6; hK5 inh: 10.1

What do the screens show for `S=c1[nH]nc(-c2cc(-c3ccsc3)n[nH]2)n1-c1cccc2ccccc12`?
PGE2 EP2 inh: 7.6; FXIIa inh: 4.5; FXIa inh: -1.5; EP2 modulator: 47.1; Thrombin inh: 1.5; hK5 inh: -5.4

Results for O=S(=O)(N1CCCC1)N1CC(CN2CCOCC2)c2ccccc21 (stereo unspecified) ?
PGE2 EP2 inh: 9.6; EP2 modulator: -11.2
